Experimental data published in ChEMBL document CHEMBL4680154, “The optimization of xanthine derivatives leading to HBK001 hydrochloride as a potent dual ligand targeting DPP-IV and GPR119” (Eur J Med Chem, 2020).
In brackets after ≈: the same amount, converted by molar mass.

System: not listed separately
Assay: Elimination half life in ICR mouse plasma at 20 mg/kg, po measured up to 24 hrs
Format: ADME, organism-based
Conditions: read-out: beta t1/2 (converted)
In short: (§1)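 Male ICR mice (26–27 g), three per route. Oral dose given as a 2 mg/mL suspension in 0.5% carboxymethyl cellulose; intravenous dose as 0.4 mg/mL in 30% SBECD with 1 mol/L HCl. Blood taken at 5, 15, 30 min and 1, 2, 4, 7, 24 h; plasma stored at -80 °C. Non-compartmental analysis; F = (AUCpo×dose iv)/(AUCiv×dose po).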

Compound | half-life
CC#CCn1c(N2CCC[C@@H](N)C2)nc2c1c(=O)n(CCCN1CCN(c3nc(-c4ccccc4)no3)CC1)c(=O)n2C | 1.06 h

System: not listed separately
Assay: AUC(0 to t) in Sprague-Dawley rat plasma at 30 mg/kg, po measured up to 24 hrs
Format: ADME, organism-based
Design: route oral, dose 30 mg/kg, time <=24
Conditions: not given
In short: (§2)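 Male SD rats (180–200 g), three per route, dosed as free base content. Oral formulation in 0.5% carboxymethyl cellulose; intravenous formulation in normal saline. Sampling at 5, 15, 30 min and 1, 1.5, 2, 4, 6, 8, 12, 24 h; plasma kept at -80 °C. Non-compartmental parameters; F = (AUCpo×dose iv)/(AUCiv×dose po).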

Compound | AUC(0-t) at 24 h
CC#CCn1c(N2CCC[C@@H](N)C2)nc2c1c(=O)n(CCCN1CCN(c3nc(-c4ccccc4)no3)CC1)c(=O)n2C | 468 ng·h/mL

System: not listed separately
Assay: Elimination half-life in Sprague-Dawley rat plasma at 30 mg/kg, po measured up to 24 hrs
Format: ADME, organism-based
Conditions: read-out: beta t1/2 (converted)
In short: as §2

Compound | half-life
CC#CCn1c(N2CCC[C@@H](N)C2)nc2c1c(=O)n(CCCN1CCN(c3nc(-c4ccccc4)no3)CC1)c(=O)n2C | 1.11 h

System: not listed separately
Assay: Tmax in Sprague-Dawley rat plasma at 30 mg/kg, po measured up to 24 hrs
Format: ADME, organism-based
Conditions: not given
In short: as §2

Compound | Tmax
CC#CCn1c(N2CCC[C@@H](N)C2)nc2c1c(=O)n(CCCN1CCN(c3nc(-c4ccccc4)no3)CC1)c(=O)n2C | 1.17 h

System: not listed separately
Assay: Oral bioavailability in ICR mouse at 20 mg/kg
Format: ADME, organism-based
Conditions: in vivo
In short: as §1

Compound | bioavailability
CC#CCn1c(N2CCC[C@@H](N)C2)nc2c1c(=O)n(CCCN1CCN(c3nc(-c4ccccc4)no3)CC1)c(=O)n2C | 12.2%

System: not listed separately
Assay: Cmax in ICR mouse plasma at 20 mg/kg, po measured up to 24 hrs
Format: ADME, organism-based
Design: route oral, dose 20 mg/kg, time <=24
Conditions: not given
In short: as §1

Compound | Cmax
CC#CCn1c(N2CCC[C@@H](N)C2)nc2c1c(=O)n(CCCN1CCN(c3nc(-c4ccccc4)no3)CC1)c(=O)n2C | 213 ng/mL

System: not listed separately
Assay: Mean residence time (0 to infinity) in Sprague-Dawley rat at 30 mg/kg, po measured up to 24 hrs
Format: ADME, organism-based
Conditions: in vivo
In short: as §2

Compound | MRT inf
CC#CCn1c(N2CCC[C@@H](N)C2)nc2c1c(=O)n(CCCN1CCN(c3nc(-c4ccccc4)no3)CC1)c(=O)n2C | 2.11 h

System: not listed separately
Assay: Metabolic stability in ICR/CD-1 mouse hepatocytes assessed as parent compound remaining incubated for 30 mins by LC-MS/MS analysis
Format: ADME, cell-based, Hepatocyte
Conditions: read-out: Stabilty
In short: (§3)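 Hepatocytes from male ICR/CD-1 mice, male Sprague-Dawley rats, or mixed human donors. Parent compound measured after 30 min incubation and normalised to the time-zero concentration.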

Compound | remaining at 0.5 h
CC#CCn1c(N2CCC[C@@H](N)C2)nc2c1c(=O)n(CCCN1CCN(c3nc(-c4ccccc4)no3)CC1)c(=O)n2C | 32%

System: not listed separately
Assay: Metabolic stability in human hepatocytes assessed as parent compound remaining incubated for 30 mins by LC-MS/MS analysis
Format: ADME, cell-based, Hepatocyte
Conditions: read-out: Stabilty
In short: as §3

Compound | remaining at 0.5 h
CC#CCn1c(N2CCC[C@@H](N)C2)nc2c1c(=O)n(CCCN1CCN(c3nc(-c4ccccc4)no3)CC1)c(=O)n2C | 101%

System: not listed separately
Assay: Oral bioavailability in Sprague-Dawley rat at 30 mg/kg
Format: ADME, organism-based
Conditions: in vivo
In short: as §2

Compound | bioavailability
CC#CCn1c(N2CCC[C@@H](N)C2)nc2c1c(=O)n(CCCN1CCN(c3nc(-c4ccccc4)no3)CC1)c(=O)n2C | 31.8%

System: not listed separately
Assay: AUC(0 to infinity) in Sprague-Dawley rat plasma at 30 mg/kg, po measured up to 24 hrs
Format: ADME, organism-based
Design: route oral, dose 30 mg/kg, time <=24
Conditions: not given
In short: as §2

Compound | AUC(0-inf)
CC#CCn1c(N2CCC[C@@H](N)C2)nc2c1c(=O)n(CCCN1CCN(c3nc(-c4ccccc4)no3)CC1)c(=O)n2C | 502 ng·h/mL

System: not listed separately
Assay: Elimination half life in ICR mouse plasma at 2 mg/kg, iv measured up to 24 hrs
Format: ADME, organism-based
Conditions: read-out: beta t1/2 (converted)
In short: as §1

Compound | half-life
CC#CCn1c(N2CCC[C@@H](N)C2)nc2c1c(=O)n(CCCN1CCN(c3nc(-c4ccccc4)no3)CC1)c(=O)n2C | 1.64 h

System: not listed separately
Assay: Mean residence time (0 to infinity) in ICR mouse at 20 mg/kg, po measured up to 24 hrs
Format: ADME, organism-based
Conditions: in vivo
In short: as §1

Compound | MRT inf
CC#CCn1c(N2CCC[C@@H](N)C2)nc2c1c(=O)n(CCCN1CCN(c3nc(-c4ccccc4)no3)CC1)c(=O)n2C | 1.22 h

System: not listed separately
Assay: Metabolic stability in Sprague-Dawley rat hepatocytes assessed as parent compound remaining incubated for 30 mins by LC-MS/MS analysis
Format: ADME, cell-based, Hepatocyte
Conditions: read-out: Stabilty
In short: as §3

Compound | remaining at 0.5 h
CC#CCn1c(N2CCC[C@@H](N)C2)nc2c1c(=O)n(CCCN1CCN(c3nc(-c4ccccc4)no3)CC1)c(=O)n2C | 23.8%

Target: T1, Glucose-dependent insulinotropic receptor (Homo sapiens, UniProt Q8TDV5)
T1 sequence (Q8TDV5 whole entry): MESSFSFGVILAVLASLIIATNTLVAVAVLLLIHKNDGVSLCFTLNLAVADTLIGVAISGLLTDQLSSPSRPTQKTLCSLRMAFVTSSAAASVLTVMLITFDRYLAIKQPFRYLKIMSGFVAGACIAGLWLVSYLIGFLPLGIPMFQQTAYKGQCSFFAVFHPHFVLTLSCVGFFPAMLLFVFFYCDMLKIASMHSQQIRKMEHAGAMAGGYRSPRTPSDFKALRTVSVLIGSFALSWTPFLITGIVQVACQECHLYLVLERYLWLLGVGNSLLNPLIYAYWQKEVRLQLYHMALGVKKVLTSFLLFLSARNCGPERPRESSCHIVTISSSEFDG
Assay: Agonist activity at CREB-LBD and Gal4-DBD fused recombinant human GPR119 expressed in HEK293 cells by firefly luciferase assay
Format: functional, cell-based
Conditions: not given
In short: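 HEK293 cells transiently transfected with human GPR119, a Gal4-DBD/CREB-LBD fusion and a Gal4 UAS-driven luciferase reporter, then treated with compound (DMSO vehicle). Firefly luciferase luminescence read. Activation fold = compound/vehicle, expressed as percent of the AR231453 activation fold. EC50 obtained by curve fitting.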

Compound | EC50
CC#CCn1c(N2CCC[C@@H](N)C2)nc2c1c(=O)n(CCCN1CCN(c3nc(-c4ccccc4)no3)CC1)c(=O)n2C | 1400 nM

System: not listed separately
Assay: AUC(0 to infinity) in ICR mouse plasma at 20 mg/kg, po measured up to 24 hrs
Format: ADME, organism-based
Design: route oral, dose 20 mg/kg, time <=24
Conditions: not given
In short: as §1

Compound | AUC(0-inf)
CC#CCn1c(N2CCC[C@@H](N)C2)nc2c1c(=O)n(CCCN1CCN(c3nc(-c4ccccc4)no3)CC1)c(=O)n2C | 318 ng·h/mL

System: not listed separately
Assay: Cmax in Sprague-Dawley rat plasma at 30 mg/kg, po measured up to 24 hrs
Format: ADME, organism-based
Design: route oral, dose 30 mg/kg, time <=24
Conditions: not given
In short: as §2

Compound | Cmax
CC#CCn1c(N2CCC[C@@H](N)C2)nc2c1c(=O)n(CCCN1CCN(c3nc(-c4ccccc4)no3)CC1)c(=O)n2C | 192 ng/mL

System: not listed separately
Assay: AUC(0 to t) in ICR mouse plasma at 20 mg/kg, po measured up to 24 hrs
Format: ADME, organism-based
Design: route oral, dose 20 mg/kg, time <=24
Conditions: not given
In short: as §1

Compound | AUC(0-t) at 24 h
CC#CCn1c(N2CCC[C@@H](N)C2)nc2c1c(=O)n(CCCN1CCN(c3nc(-c4ccccc4)no3)CC1)c(=O)n2C | 308 ng·h/mL

System: not listed separately
Assay: Cmax in ICR mouse plasma at 2 mg/kg, iv measured up to 24 hrs
Format: ADME, organism-based
Design: route intravenous, dose 2 mg/kg, time <=24
Conditions: not given
In short: as §1

Compound | Cmax
CC#CCn1c(N2CCC[C@@H](N)C2)nc2c1c(=O)n(CCCN1CCN(c3nc(-c4ccccc4)no3)CC1)c(=O)n2C | 850 ng/mL

Target: DPP8/9 (Homo sapiens, UniProt Q6V1X1+Q86TI2)
Assay: Inhibition of recombinant human DPP8/9 expressed in Rosetta cells at 10 uM using Gly-Pro-p-nitroanilide as substrate incubated for 1 hr relative to control
Conditions: probe Gly-Pro-p-nitroanilide

Compound | inhibition at 1 h, 10 µM
CC#CCn1c(N2CCC[C@@H](N)C2)nc2c1c(=O)n(CCCN1CCN(c3nc(-c4ccccc4)no3)CC1)c(=O)n2C | 0%

System: not listed separately
Assay: Mean residence time (0 to infinity) in ICR mouse at 2 mg/kg, iv measured up to 24 hrs
Format: ADME, organism-based
Conditions: in vivo
In short: as §1

Compound | MRT inf
CC#CCn1c(N2CCC[C@@H](N)C2)nc2c1c(=O)n(CCCN1CCN(c3nc(-c4ccccc4)no3)CC1)c(=O)n2C | 0.76 h

System: not listed separately
Assay: AUC(0 to t) in ICR mouse plasma at 2 mg/kg, iv measured up to 24 hrs
Format: ADME, organism-based
Design: route intravenous, dose 2 mg/kg, time <=24
Conditions: not given
In short: as §1

Compound | AUC(0-t) at 24 h
CC#CCn1c(N2CCC[C@@H](N)C2)nc2c1c(=O)n(CCCN1CCN(c3nc(-c4ccccc4)no3)CC1)c(=O)n2C | 257 ng·h/mL

System: Vero
Assay: Cytotoxicity against African green monkey Vero cells incubated for 48 hrs by MTT assay
Conditions: Chlorocebus sabaeus

Compound | IC50
CC#CCn1c(N2CCC[C@@H](N)C2)nc2c1c(=O)n(CCCN1CCN(c3nc(-c4ccccc4)no3)CC1)c(=O)n2C | 46.6 µg/mL (≈ 79.4 µM)

System: not listed separately
Assay: Tmax in ICR mouse plasma at 20 mg/kg, po measured up to 24 hrs
Format: ADME, organism-based
Conditions: not given
In short: as §1

Compound | Tmax
CC#CCn1c(N2CCC[C@@H](N)C2)nc2c1c(=O)n(CCCN1CCN(c3nc(-c4ccccc4)no3)CC1)c(=O)n2C | 0.42 h

System: not listed separately
Assay: AUC(0 to infinity) in ICR mouse plasma at 2 mg/kg, iv measured up to 24 hrs
Format: ADME, organism-based
Design: route intravenous, dose 2 mg/kg, time <=24
Conditions: not given
In short: as §1

Compound | AUC(0-inf)
CC#CCn1c(N2CCC[C@@H](N)C2)nc2c1c(=O)n(CCCN1CCN(c3nc(-c4ccccc4)no3)CC1)c(=O)n2C | 261 ng·h/mL
